What all share (assay type): functional
Assay [1] has as its system Rattus norvegicus. Kind of assay: Compound was tested for the inhibition of rat reversed passive Arthus pleurisy after peroral administration of 100 mg/kg dose at 0.94 mL of exudate volume with 0.86 mL of control (injected intrapleurally). The settings on record: route oral. The procedure, abridged: (§1)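 Male Wistar rats (about 250 g) were given compound orally before the antiserum. Under ether anesthesia, 0.2 mL rabbit anti-egg albumin antiserum was injected intrapleurally. After 30 min, egg albumin (15 mg/100 g body weight in 0.1 mL saline) was given iv. Rats were killed 4.5 h later and the thoracic cavity was rinsed with 5 mL saline. Exudate volume and infiltrated cell number were measured, with inhibition % versus controls as mean ± SEM.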

In assay [2] the test system is Rattus norvegicus. Kind of assay: Inhibition of Zymosan-induced rat's paw edema(ZPE) after peroral administration of 100 mg/kg dose. To be noted: route oral. The method, boiled down:
(§2)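 Male Wistar rats (about 150 g) were dosed orally with compound suspended in 5% arabic gum, 1 h before a subplantar hind-paw injection of 0.1 mL saline. The irritant was 1% zymosan for 33 or 1% λ-carrageenin for 34. Paw volume was measured by plethysmograph before dosing and at 4 h (zymosan) or 3 h (carrageenin). Swelling is relative to initial volume, as mean ± SEM. % inhibition is versus the control group's mean swelling.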

In assay [3] the test system is Rattus norvegicus. Kind of assay: Compound was tested for the inhibition of rat reversed passive Arthus pleurisy after peroral administration of 100 mg/kg dose at 4.35*10e6 no of cells with 3.62*10e6 cells of control. To be noted: route oral. The procedure, abridged:
(§3)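 Male Wistar rats (about 250 g) under ether received 0.2 mL rabbit anti-egg-albumin antiserum intrapleurally. Thirty min later they got 15 mg EA/100 g body weight in 0.1 mL saline iv. Compounds were given orally beforehand. Rats were killed 4.5 h after induction and the thoracic cavity rinsed with 5 mL saline. Exudate volume and infiltrated cell count were read as mean ± SE. % inhibition is versus control.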

Assay [4] concerns Rattus norvegicus. Kind of assay: Antiinflammatory activity on Carrageenan rat's paw edema(CPE) after peroral administration of 100 mg/kg dose with control swelling of 64.2%. To be noted: route oral. In general terms: The carrageenan paw model is a standard test of acute inflammation.
The test system of assay [5] is Rattus norvegicus. Kind of assay: Antiinflammatory activity on Zymosan-induced rat's paw edema(ZPE) after peroral administration of 100 mg/kg dose with control swelling of 71.7%. The settings on record: route oral. The procedure, abridged:
(§4)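 Male Wistar rats weighing about 150 g were dosed orally with compound suspended in 5% arabic gum. 1 h later, 1% zymosan in 0.1 mL saline was injected subplantarly into the hind paw. Paw volume was measured by plethysmograph before dosing and 4 h after zymosan, with edema as the volume difference. Inhibition % was derived from mean swelling versus the control group.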

For assay [6], the system named is Rattus norvegicus. Kind of assay: Inhibition of carrageenan-induced rat's paw edema (CPE) after peroral administration of 100 mg/kg dose. The settings on record: route oral. The procedure, abridged: as §2
For assay [7], the system named is Rattus norvegicus. Kind of assay: Compound was tested for the inhibition of Zymosan-induced rat's paw edema(ZPE) after peroral administration of 3 mg/kg dose. The settings on record: route oral. The procedure, abridged: as §4
Assay [8] concerns Rattus norvegicus. Kind of assay: Compound was tested for the inhibition of arachidonic acid-induced rat's paw edema(APE) after peroral administration of 10 mg/kg dose. To be noted: route oral. The procedure, abridged:
(§5)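 Test: arachidonic acid paw edema in male Wistar rats of about 150 g. Oral dosing in 5% arabic gum came 1 h before subplantar injection of 1% arachidonic acid sodium salt in 0.1 mL saline into the hind paw. Plethysmograph paw volume was read before dosing and 1 h post-irritant, and edema = volume difference. % inhibition was taken from mean swelling against controls.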

Assay [9] deals with Rattus norvegicus. Kind of assay: Compound was tested for the inhibition of rat reversed passive Arthus pleurisy after peroral administration of 10 mg/kg dose at 0.53+/-0.05 mL of exudate volume (injected intrapleurally). To be noted: route oral. The method, boiled down:
as §1

Assay [10] has as its system Rattus norvegicus. Kind of assay: Compound was tested for the inhibition of rat reversed passive Arthus pleurisy after peroral administration of 10 mg/kg dose at 4.6+/-0.25*10e6 no of cells. To be noted: route oral. The method, boiled down:
as §1

Assay [11] relates to Rattus norvegicus. Kind of assay: Compound was tested for the inhibition of rat reversed passive Arthus pleurisy after peroral administration of 100 mg/kg dose at 0.08+/-0.01 mL of exudate volume (injected intrapleurally). To be noted: route oral. The procedure, abridged: as §1
Assay [12] deals with Rattus norvegicus. Kind of assay: Compound was tested for the inhibition of Zymosan-induced rat's paw edema(ZPE) after peroral administration of 10 mg/kg dose. The settings on record: po. The procedure, abridged: as §4
In assay [13] the test system is Rattus norvegicus. Kind of assay: Compound was tested for the inhibition of rat reversed passive Arthus pleurisy after peroral administration of 100 mg/kg dose at 2.13+/-0.24*10e6 no of cells. To be noted: route oral. The procedure, abridged: as §1
For assay [14], the system named is Rattus norvegicus. Kind of assay: Compound was tested for the inhibition of rat reversed passive Arthus pleurisy after peroral administration of 100 mg/kg dose at 2.13*10e6 no of cells with 3.86*10e6 cells of control. The settings on record: route oral. The procedure, abridged: as §1
Assay [15] concerns Rattus norvegicus. Kind of assay: Compound was tested for the inhibition of Carrageenan rat's paw edema(CPE) after peroral administration of 3 mg/kg dose. To be noted: route oral.
The subject of assay [16] is Rattus norvegicus. Kind of assay: Compound was tested for the inhibition of arachidonic acid-induced rat's paw edema(APE) after peroral administration of 3 mg/kg dose. The settings on record: route oral. The procedure, abridged:
as §5

Assay [17] deals with Rattus norvegicus. Kind of assay: Compound was tested for the inhibition of arachidonic acid-induced rat's paw edema(APE) after peroral administration of 30 mg/kg dose. To be noted: route oral. The procedure, abridged:
as §5

Assay [18] has as its system Rattus norvegicus. Kind of assay: Compound was tested for the inhibition of rat reversed passive Arthus pleurisy after peroral administration of 100 mg/kg dose at 0.08 mL of exudate volume with 0.86 mL of control (injected intrapleurally). The settings on record: route oral. The method, boiled down: as §1
Assay [19] deals with Rattus norvegicus. Kind of assay: Compound was tested for the inhibition of rat reversed passive Arthus pleurisy after peroral administration of 25 mg/kg dose at 4.74+/-0.24*10e6 no of cells. To be noted: route oral. The method, boiled down: as §3
Assay [20] relates to Rattus norvegicus. Kind of assay: Compound was tested for the inhibition of rat reversed passive Arthus pleurisy after peroral administration of 25 mg/kg dose at 0.4+/-0.07 mL of exudate volume (injected intrapleurally). To be noted: route oral. The method, boiled down:
as §3

The test system of assay [21] is Rattus norvegicus. Kind of assay: Compound was tested for the inhibition of rat reversed passive Arthus pleurisy after peroral administration of 5 mg/kg dose at 0.73+/-0.03 mL of exudate volume (injected intrapleurally). The settings on record: route oral. The procedure, abridged:
as §3

The test system of assay [22] is Rattus norvegicus. Kind of assay: Compound was tested for the inhibition of rat reversed passive Arthus pleurisy after peroral administration of 5 mg/kg dose at 2.79 +/- 0.19*10e6 no of cells. The settings on record: route oral. The method, boiled down: as §3
The test system of assay [23] is Rattus norvegicus. Kind of assay: Antiinflammatory activity on Carrageenan rat's paw edema(CPE) after peroral administration of 10 mg/kg dose with control swelling of 75.8%. The settings on record: route oral.
Assay [24] relates to Rattus norvegicus. Kind of assay: Antiinflammatory activity on Zymosan-induced rat's paw edema(ZPE) after peroral administration of 3 mg/kg dose with control swelling of 68.1%. To be noted: route oral. The procedure, abridged: as §4
For assay [25], the system named is Rattus norvegicus. Kind of assay: Compound was tested for the inhibition of arachidonic acid-induced rat's paw edema(APE) after peroral administration of 10 mg/kg dose with control swelling of 51.6%. To be noted: route oral. The procedure, abridged: as §5
The subject of assay [26] is Rattus norvegicus. Kind of assay: Compound was tested for the inhibition of arachidonic acid-induced rat's paw edema(APE) after peroral administration of 3 mg/kg dose with control swelling of 51.6%. To be noted: route oral. The method, boiled down:
as §5

Assay [27] relates to Rattus norvegicus. Kind of assay: Compound was tested for the inhibition of arachidonic acid-induced rat's paw edema(APE) after peroral administration of 30 mg/kg dose with control swelling of 51.6%. The settings on record: route oral.
For assay [28], the system named is Rattus norvegicus. Kind of assay: Antiinflammatory activity on Zymosan-induced rat's paw edema(ZPE) after peroral administration of 30 mg/kg dose with control swelling of 68.1%. To be noted: route oral. The method, boiled down:
as §4

Assay [29] relates to Rattus norvegicus. Kind of assay: Antiinflammatory activity on Carrageenan rat's paw edema(CPE) after peroral administration of 3 mg/kg dose with control swelling of 75.8%. The settings on record: route oral.
Assay [30] concerns Rattus norvegicus. Kind of assay: Antiinflammatory activity on Carrageenan rat's paw edema(CPE) after peroral administration of 30 mg/kg dose with control swelling of 75.8%. The settings on record: route oral.
Assay [31] relates to Rattus norvegicus. Kind of assay: Antiinflammatory activity on Zymosan-induced rat's paw edema(ZPE) after peroral administration of 10 mg/kg dose with control swelling of 68.1%. To be noted: route oral. The method, boiled down: as §4
Assay [32] deals with Rattus norvegicus. Kind of assay: Compound was tested for the inhibition of Zymosan-induced rat's paw edema(ZPE) after peroral administration of 30 mg/kg dose. The settings on record: route oral. The method, boiled down: as §4
The subject of assay [33] is Rattus norvegicus. Kind of assay: Compound was tested for the inhibition of rat reversed passive Arthus pleurisy after peroral administration of 100 mg/kg dose at 0.65 mL of exudate volume with 0.84 mL of control (injected intrapleurally). To be noted: route oral. The procedure, abridged:
as §1

Assay [34] concerns Rattus norvegicus. Kind of assay: Compound was tested for the inhibition of rat reversed passive Arthus pleurisy after peroral administration of 100 mg/kg dose at 4.66*10e6 no of cells with 5.72*10e6 cells of control. To be noted: route oral. The procedure, abridged:
as §3

The test system of assay [35] is Rattus norvegicus. Kind of assay: Antiinflammatory activity on Carrageenan rat's paw edema(CPE) after peroral administration of 100 mg/kg dose with control swelling of 68.1%. To be noted: route oral.
For assay [36], the system named is Rattus norvegicus. Kind of assay: Antiinflammatory activity on Zymosan-induced rat's paw edema(ZPE) after peroral administration of 100 mg/kg dose with control swelling of 62.8%. The settings on record: route oral. The procedure, abridged: as §4
For assay [37], the system named is Rattus norvegicus. Kind of assay: Compound was tested for the inhibition of rat reversed passive Arthus pleurisy after peroral administration of 100 mg/kg dose at 0.63 mL of exudate volume with 0.84 mL of control (injected intrapleurally). To be noted: route oral. The procedure, abridged:
as §1

Assay [38] concerns Rattus norvegicus. Kind of assay: Compound was tested for the inhibition of rat reversed passive Arthus pleurisy after peroral administration of 100 mg/kg dose at 4.63*10e6 no of cells with 5.72*10e6 cells of control. To be noted: route oral. The method, boiled down: as §3

SMILES strings stand for the structures.

With `CN(C)CCNC(=O)c1c(O)c2cccnc2n(-c2ccccc2)c1=O`, the inhibition in vivo (in general, the change of the read-out against control, counted positive when it falls) at 100 mg/kg is -10.4% in the assay with Rattus norvegicus [1], 22.6% with Rattus norvegicus [2], -16.6% in the assay with Rattus norvegicus [3] and 18.4% with Rattus norvegicus [6]. Further, the Swelling in the assay on Rattus norvegicus [4] amounted to 52.4%; in the assay on Rattus norvegicus [5], 55.5%.
Consider `O=C(Nc1ccncc1)c1c(O)c2cccnc2n(-c2ccccc2)c1=O`, for which the inhibition in vivo at 100 mg/kg worked out at 34.9% in the assay on Rattus norvegicus [2]; 100% with Rattus norvegicus [11]; 58.6% in the assay on Rattus norvegicus [13]; 58.6% in the assay with Rattus norvegicus [14]; 100% in the assay on Rattus norvegicus [18]; 24.3% with Rattus norvegicus [6]. Also, the inhibition in vivo at 3 mg/kg amounted to 11.9% with Rattus norvegicus [7], 4.9% in the assay on Rattus norvegicus [15] and 36% in the assay on Rattus norvegicus [16]. Besides, the inhibition in vivo at 10 mg/kg in the assay with Rattus norvegicus [8] is 50.6%; in the assay with Rattus norvegicus [9], 32.9%; with Rattus norvegicus [10], 35.8%; in the assay on Rattus norvegicus [12], 20.3%. For the same molecule, the values for the inhibition in vivo at 30 mg/kg in the assay on Rattus norvegicus [17] and in the assay with Rattus norvegicus [32] were 43.6% and 28.8%, respectively. In addition, the inhibition in vivo at 25 mg/kg with Rattus norvegicus [19] is 33.3%; in the assay with Rattus norvegicus [20] it was 51.4%. The inhibition in vivo at 5 mg/kg with Rattus norvegicus [21] is -3.2%; with Rattus norvegicus [22] it was 26%. Besides, the Swelling in the assay on Rattus norvegicus [23] was 71.3%; in the assay on Rattus norvegicus [4], 48.6%; in the assay with Rattus norvegicus [24], 60.6%; with Rattus norvegicus [25], 25.5%; in the assay with Rattus norvegicus [26] it was 33%; with Rattus norvegicus [27] it was 29.1%. In addition, the Swelling is recorded as 48.5% in the assay on Rattus norvegicus [28]; 46.7% in the assay with Rattus norvegicus [5]; 72.1% with Rattus norvegicus [29]; 58.8% in the assay with Rattus norvegicus [30]; 54.3% with Rattus norvegicus [31].
`Cc1ccc(NC(=O)c2c(O)c3cccnc3n(-c3ccccc3)c2=O)cc1`: the inhibition in vivo at 100 mg/kg with Rattus norvegicus [2] is -3.5%; in the assay on Rattus norvegicus [33], 22.4%; with Rattus norvegicus [34], 21.5%; in the assay on Rattus norvegicus [6], 2.2%. Moreover, the values for the Swelling in the assay on Rattus norvegicus [35] and in the assay on Rattus norvegicus [36] were 66.6% and 65%, respectively.
Regarding `COc1cccc(NC(=O)c2c(O)c3cccnc3n(-c3ccccc3)c2=O)c1`, the inhibition in vivo at 100 mg/kg in the assay on Rattus norvegicus [37] worked out at 26.9%; in the assay with Rattus norvegicus [2], 5.7%; in the assay with Rattus norvegicus [38], 22.1%; in the assay with Rattus norvegicus [6], 20.7%. In addition, the Swelling was 54% in the assay with Rattus norvegicus [35] and 59.2% in the assay with Rattus norvegicus [36].

Values taken from ChEMBL document CHEMBL1126267, “A novel synthesis and potent antiinflammatory activity of 4-hydroxy-2(1H)-oxo-1-phenyl-1,8-naphthyridine-3-carboxamides” (1992).
